Compounds with a hit are over-represented: about 1.5% of the library has one in this group of screens.
MsrA inh: bovine MsrA enzyme inhibitors, primary screen, biochemical, absorbance, HTS; purified bovine MsrA, absorbance read-out; inhibition, % at 15.5 µM; Methionine sulfoxide reductase A (Bos taurus); 0.75% of 360,000 active;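 note: 0% = vehicle wells with enzyme and 100% = reference inhibitor wells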
TbMetRS inhib: T. brucei MetRS inhibitors, primary screen, biochemical, luminescence. methionyl-tRNA synthetase (Trypanosoma brucei brucei). purified T. brucei MetRS, ATP depletion, Kinase-Glo luminescence. inhibition, % at 11.9 µM. 0.4% of 360,000 active. AID 624268, 2012;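 active = inhibition above a per-plate cutoff of the control wells' mean inhibition plus 3 SD, cut at about 5.5% in these data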;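 note: 0% = DMSO wells median and 100% = median of wells with control inhibitor compound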
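assay system = parasite MetRS enzyme | timing = 15 min preincubation, 2 h reaction, all 25 °C | evaluation = percent inhibition relative to median high and low control wells | medium = HEPES buffer containing pyrophosphatase, BSA, spermine, DTT | compound = single dose, 11.9 µM final nominal, 0.9% final DMSO | detection = Kinase-Glo luminescence, ATP depletion format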
MsrA act: bovine MsrA enzyme activators, primary screen, biochemical, absorbance, HTS; AID 602163, 2012; purified bovine MsrA, absorbance read-out; 0.3% of 360,000 active; activation, % at 10.6 µM; in the data active = activation above about 7.5%;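 note: 0% = vehicle and 100% = reference activator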
proCasp7 act: procaspase-7 activators, primary screen, counter-screen for procaspase-3 activator project, biochemical, absorbance, HTS, human; Caspase-7 (Homo sapiens), P55210; recombinant procaspase-7, Ac-DEVD-pNA absorbance 405 nm; D23A/D198A/D206A triple mutant, cannot self-cleave; scale: DMSO 0, 5 µM enzyme 100; activation, % at 8.5 µM; 0.093% of 330,000 active; AID 463210, 2010;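 active = percent activation above the screen-wide mean plus 3 SD, cut at about 25% in these data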
Target sequence (P55210 whole entry D23A/D198A/D206A): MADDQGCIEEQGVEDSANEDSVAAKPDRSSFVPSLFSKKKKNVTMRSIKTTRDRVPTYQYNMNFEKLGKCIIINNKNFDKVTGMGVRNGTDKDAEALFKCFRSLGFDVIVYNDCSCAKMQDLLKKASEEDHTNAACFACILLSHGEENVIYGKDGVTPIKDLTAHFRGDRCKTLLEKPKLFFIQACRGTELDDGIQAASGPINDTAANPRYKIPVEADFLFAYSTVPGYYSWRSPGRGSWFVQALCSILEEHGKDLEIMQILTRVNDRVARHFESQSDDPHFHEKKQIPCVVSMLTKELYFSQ
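signal = Epi-absorbance of released pNA at 405 nm, two timepoints | assay system = Uncleavable procaspase-7 mutant enzyme | reagent = Ac-DEVD-pNA substrate, 400 µM as added | times = 1 h enzyme–compound preincubation and 2 h substrate reaction, both 25 °C | benchmarks = low DMSO alone, high DMSO plus 5 µM PC-7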
procasp3 activ: activators of human procaspase-3 D3A mutant, primary screen, biochemical, absorbance, PC-3 D3A mutant, single concentration | Caspase-3 (Homo sapiens), P42574 | recombinant procaspase-3 D3A, Ac-DEVD-pNA absorbance 405 nm | activation, % at 8.5 µM | 0.11% of 330,000 active;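 active = activation above the mean of all tested compounds plus 3 SD, cut at about 21% in these data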;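 note: 0% = DMSO alone and 100% = DMSO wells spiked with extra 5 µM PC-3 D3A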
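Assay system – Procaspase-3 D3A mutant, all three cleavage aspartates alanine · Controls – DMSO-only low control, 5 µM PC-3 D3A high control · Schedule – 1 h compound preincubation, 2 h substrate hydrolysis at 25 °C · Signal – 405 nm absorbance of p-nitroaniline, reads at 0 and 120 min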
MsrA inh confirm: bovine MsrA inhibitors, retest, confirmation, biochemical, absorbance, HTS. shares compounds with MsrA inh. inhibition, % at 15.5 µM. 41% of 2,300 active. purified bovine MsrA, absorbance read-out;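 note: coupled to thioredoxin reductase with NADPH and selenocystamine and DMSO as substrate; 0% = vehicle only and 100% = full effect of reference inhibitor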
Numbers without * were called inactive; x = no result given. Cut-off read from the data, not from the text of the source, unless noted: active = inhibition above about 4.5%; inactive = the rest.

SMILES	MsrA inh	TbMetRS inhib	MsrA act	proCasp7 act	procasp3 activ	MsrA inh confirm
COc1cc(C(=O)O)ccc1O	0	0	-2	-2	5	x
CCc1cc2c(=O)c(-c3nc4ccccc4n3C)c(C)oc2c(CN2CCN(CCO)CC2)c1O	5.2*	-1	-8	15	3	3
CCCCCCCCN1C(=O)[C@@H](CC(=O)N2CCSCC2)C[C@@]2(C(=O)OC)C1=C[C@H](C(C)(C)C)O[C@@H]2C	-1	x	x	x	x	x
Cn1c(SCc2cccc(C#N)c2)nc2ccccc2c1=O	1	-1	-5	-11	-4	x
NS(=O)(=O)c1ccc(CNC(=O)c2ccc(C(=O)c3ccccc3)cc2)cc1	-1	0	-3	-8	-5	x
O=C(O)c1cccc(Cn2c(Cl)c(/C=N/NC(=O)c3ccco3)sc2=O)c1	7.0*	0	-6	-26	1	7.4*
CN=c1sc2c(n1C)C(=O)c1ccccc1C2=O	9.7*	0	6	x	x	7.0*
CSC1=Nc2ccccc2N=C(N2CCCC2)C1	0	x	x	x	x	x
N=c1occ(C(=O)c2cc(F)ccc2O)cc1C(=O)NC1CCCCC1	4.9*	1	-2	-7	3	0
CC1(C)CC(c2nc(-c3ccc([N+](=O)[O-])cc3)cs2)CCO1 (centres undefined)	4.8*	0	-4	3	0	2
Cc1cc(C)c(S(=O)(=O)c2ccccc2)c(OC(=O)c2c(F)cccc2F)n1	0	1	-2	7	-1	x
CCc1cc2c(=O)c(-c3nc4ccccc4n3C)c(C)oc2c(CN2CCN(C)CC2)c1O	x	x	x	8	0	x
CS/C(=C\[N+](=O)[O-])Nc1ccc(OC(F)(F)F)cc1	1	0	-6	1	20	x
O=[N+]([O-])c1ccc(Nc2ccccn2)c([N+](=O)[O-])c1	5.3*	-2	-13	9	-7	4
COc1cc2c(cc1OC)-c1cc(Nc3ccc4c(c3)OCCO4)nc(=O)n1CC2	5.1*	-1	-5	9	-6	4
O=C(NCCc1ccccc1)c1nccc2ccccc12	-2	0	-2	-5	7	x
CC1Cc2ccccc2N1C(=O)c1cnc2sccn2c1=O (centres undefined)	5.4*	-2	-9	-7	-8	4
COc1ccc(N=Cc2c(C)[nH][nH]c2=O)cc1	5.4*	-1	-5	-2	-7	3
O=C(c1c(F)cccc1F)N1CCN=C1SCc1ccccc1	-1	0	-5	7	-6	x
Cc1ccc(Oc2cccc3c2S(=O)(=O)N([C@H](C)c2ccccc2)C[C@@H](COCc2ccccc2)O3)cc1	0	x	x	x	x	x
O=C1C=C(c2ccc(O)cc2)C[C@@H](c2ccc3c(c2)OCO3)C1	6.8*	0	-8	1	10	2
O=C(NCc1ccccc1)[C@H]1CCCN1C(=O)[C@H]1CCCN1C(=O)c1ccc(F)c(C(F)(F)F)c1	1	x	x	x	x	x
Cc1ccc(C)c(S(=O)(=O)N/N=C/c2ccc(N(C)C)cc2)c1	5.4*	1	-1	1	0	2
C(=N\n1cnnc1)/c1nc2ccccc2[nH]1	4.9*	1	-3	2	-2	2
COc1cc(OC)c(NC(=O)NNC(=O)C(=O)NC2CC2)cc1Cl	-1	x	x	x	x	x
CCn1c(/C=C2/C(=O)N(C)c3ccccc32)nc2ccccc2c1=O	1	0	-4	-4	2	x

Source: PubChem BioAssay
